Screening results from PubChem BioAssay.
UPR CHOP act – activators of apoptotic CHOP UPR arm, primary screen, cell-based, CHO-CHOP luciferase reporter, luminescence, uHTS. UPR activation; percent of tunicamycin response over DMSO baseline. activation, % at 10 µM. actives 0.34% (n = 330,000). AID 449763, 2010;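 active = at 10 µM dose, activation of 40% or more, normalized to positive control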;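 also: 100% = tunicamycin at 10 µg/mL and 0% = DMSO alone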
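Evaluation: % reporter activation, DMSO baseline versus tunicamycin full activation; System: CHO-CHOP luciferase reporter cell line; Input: 500 cells/well; Incubation: 6 h compound treatment, 37 °C; Measured by: Steady-Glo luciferase luminescence; Dosing: one dose, 10 µM in 0.5% DMSO; Buffer or medium: F12 medium, 10% FBS; Benchmarks: positive tunicamycin 10 µg/mL, negative DMSO alone.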
CHOP inhibitor – inhibitors of CHOP promoter induction, primary screen, cell-based, unfolded protein response, luciferase reporter; CHO-K1 CHOP-promoter luciferase, tunicamycin-induced, 15-18 h; inhibition, % at 10 µM; actives 3.8% (n = 220,000); AID 2732, 2010;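 active = compounds that reduced the stress-induced luciferase reporter signal by more than about 70% of percent inhibition, limit read from the data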;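 also: 0% = tunicamycin plus vehicle and 100% = wells without tunicamycin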
UPR XBP1 act – activators of adaptive XBP1 UPR arm, primary screen, cell-based, CHO-XBP1 luciferase reporter, luminescence, uHTS; IRE1-XBP1 UPR activation; percent of tunicamycin response, DMSO as zero; activation, % at 20 µM; actives 0.33% (n = 330,000); AID 463104, 2010;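 active = versus positive control, 20 µM dose yields 30% or more activation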;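 also: 100% = tunicamycin at 10 µg/mL and 0% = DMSO only wells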
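Assay system: CHO-XBP1 luciferase reporter cells; Schedule: 6 h treatment, 37 °C; Detection: glow luminescence from Steady-Glo reagent; Benchmarks: high control tunicamycin 10 µg/mL final, low control DMSO vehicle only.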
T cruzi inh – inhibitors of intracellular T. cruzi growth, primary screen, luminescence, NIH3T3 host cells; T. cruzi beta-gal in NIH3T3, 90 h; inhibition, % (concentration not given with the values); actives 1.4% (n = 300,000);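 active = mean inhibition across valid replicates above about 55%, limit read from the data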;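 also: signal also drops with host cell toxicity which is not excluded here; 0% = plate median of DMSO wells and 100% = zero luminescence signal; higher percent means less beta-gal luminescence so fewer parasites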
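System: NIH/3T3 fibroblasts plus reporter T. cruzi. Medium: DMEM plus 2% FBS. Probe or stimulus: 5000 reporter trypomastigotes per well. Compound: single 50 nL compound addition per well in DMSO. Incubation: co-culture of at least 90 h after 3 h attachment. Detection: GalScreen β-gal luminescence, detergent lysis, 60 min. Evaluation: parasite load inhibition, %.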
Dynein cargo inh – inhibitors of GR-EGFP nuclear translocation, primary screen, dynein cargo transport inhibitor project, imaging, high-content, 3617.4 mouse cells. test concentration mostly 20 µM; stimulated with dexamethasone, 1 µM; active compounds read low. actives 0.47% (n = 220,000). z-score, hits read low;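 active = plate z-score of nuclear minus cytoplasmic receptor signal below a set negative limit, without overly bright fluorescence or cell loss, cut at about -3.5 in these data, passing the limit was not always enough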;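 also: z-score of nuclear minus cytoplasmic ring GR-EGFP intensity difference per well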
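Buffer or medium: Induction medium lacking tetracycline, stripped serum | Also added: Dexamethasone agonist, 1.0 µM final, for 30 min | Timing: 48 h induction, 1 h compound, 30 min dex at 37 °C | Detection: Formaldehyde fixation, Hoechst nuclear stain, 10x automated fluorescence imaging | Measure: Nuclear versus cytoplasmic GR-EGFP signal, averaged per well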
L major viab – Leishmania major promastigote growth inhibition, primary screen. Leishmania major promastigotes, resazurin fluorescence viability. inhibition, % at 10 µM. actives 9% (n = 200,000). AID 1063, 2008; in the data active = inhibition above about 50%;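 also: promastigotes grown with compound for 44 hours at 28 °C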
An asterisk follows results filed as active; · = not tested or not shown. The entries come from a sample that favours hits as a whole.

SMILES	UPR CHOP act	CHOP inhibitor	UPR XBP1 act	T cruzi inh	Dynein cargo inh	L major viab
O=C(NCCc1c[nH]c2ccccc12)C(=O)NCC(c1ccco1)N1CCN(c2ccc(F)cc2)CC1 (stereo not drawn)	0	65	-3	1	-0.51	-3
COc1ccc(NC(=S)N2CCN(C/C=C/c3ccccc3)CC2)cc1	5	23	-1	-5	-0.36	86*
CC(C)c1ccc(NC(=O)Cc2cn(C)c3ccccc23)cc1	-3	-6	0	-12	-0.5	6
COc1ccc(C(=O)N2CCC(N3CCN(c4ccccc4)CC3)CC2)cc1	-2	-6	-5	5	-0.7	91*
Cc1cc(C)cc(NC(=S)N2CC(C)OC(C)C2)c1 (stereo not drawn)	-2	·	-1	·	·	·
O=C(Nc1ccc(Br)cc1)c1ccc(N2C(=O)C3CCCCC3C2=O)cc1 (stereo not drawn)	0	·	-5	-12	·	·
Cc1ccc(-c2nnn(CC(=O)NC3CCN(Cc4ccccc4)CC3)n2)cc1	1	40	0	66*	-0.23	-9
O=C(C(NS(=O)(=O)c1cccs1)c1ccccc1)N1CCN(c2ccccc2F)CC1 (stereo not drawn)	2	34	-5	8	-0.67	7
COc1cc(C(=O)NCc2ccc(-c3nc4ccccc4o3)cc2)cc(OC)c1OC	4	71*	8	-3	0.58	-2
Cc1ccccc1CC(=O)N1CCCC(CNC(=O)c2ccc(F)cc2)C1 (stereo not drawn)	1	·	-9	-4	·	·
COc1ccc(C(=O)Nc2ccnn2C2CCN(C(=O)c3cc(C)on3)CC2)cc1	4	·	1	-2	·	·
O=S(=O)(c1ccc(Br)cc1)N1CCN(c2ccc3nnc(-c4ccccc4)n3n2)CC1	4	80*	8	32	0.99	41
O=S(=O)(c1ccc(-c2nnc(SCc3nnc(-c4ccccc4)o3)o2)cc1)N1CCCC1	-1	37	-2	12	-0.058	100*
CN(C)/C=C1\N=C(c2ccccc2)OC1=O	0	9	3	4	0.4	-6
O=C(CNC(=O)c1cccc(F)c1)N/N=C/c1cc(Br)ccc1OCc1ccccc1	3	49	0	13	-0.65	51*
Cc1ccc(-c2cc(C(F)(F)F)n3nc(C(=O)NCCCn4ccnc4)cc3n2)cc1C	1	-165	3	6	-0.66	100*
COc1ccc(C(=O)C2CCCN(C3Cc4ccccc4C3)C2)cc1OC (stereo not drawn)	-2	11	-4	51	-0.52	93*
CCCCOC(=O)c1ccc(NC(=O)C(=O)NCCN(C)C)cc1	1	-1	1	5	-1	·
COc1ccccc1NC(=S)N(Cc1ccc(C)cc1)Cc1cccnc1	0	10	-1	17	-0.097	6
O=C(COc1ccc(F)cc1)N1CCCc2ccccc21	5	·	-3	4	·	·
COc1ccc2[nH]c(=O)c(CN(Cc3cccs3)C(=S)Nc3cccc(C)c3)cc2c1	2	57	0	41	-0.017	100*
Cc1ccc(OCc2cc(C(=O)N(C)Cc3cnc4ccccn34)no2)cc1C	3	·	-3	2	·	·
Cc1ccc(NC(=O)CCCN2C(=O)/C(=C/C=C/c3ccccc3)SC2=S)cc1	0	58	0	3	1.2	3
COc1ccc(C2CC(=O)c3cnn(-c4nc(C)cc(C)n4)c3C2)cc1OC (stereo not drawn)	-1	-7	2	-9	1.3	·
CC(NS(=O)(=O)c1ccc(CCC(=O)NCc2cccnc2)cc1)c1ccccc1 (stereo not drawn)	-1	11	2	-12	-0.13	74*
SMILES	UPR CHOP act	CHOP inhibitor	UPR XBP1 act	T cruzi inh	Dynein cargo inh	L major viab
COC(=O)c1cc(C(=O)Nc2ccc(S(N)(=O)=O)cc2)cc([N+](=O)[O-])c1	2	-9	-2	11	0.4	61*
NC(=O)c1c(NC(=O)C2COc3ccccc3O2)sc2c1CCN(Cc1ccccc1)C2 (stereo not drawn)	7	79*	2	3	1	-5
COc1ccc(Cl)cc1N(CC(=O)NC(C)(C)C)S(=O)(=O)c1ccc(C)c([N+](=O)[O-])c1	-1	14	0	36	0.32	96*
COc1cc(C(c2nnnn2C2CCCC2)N2CCN(C)CC2)cc(OC)c1OC (stereo not drawn)	-1	12	-3	2	-0.58	9
CN1CCc2nc(SCc3ccc(C(C)(C)C)cc3)c(C#N)cc2C1	-2	29	-3	57*	-0.68	42
COCc1cc(C)nc(N/N=C/c2ccc(-c3cc(C(=O)O)ccc3Cl)o2)c1C#N	-1	5	-3	7	-0.34	-5
OCC1(Cc2ccccc2)CCCN(Cc2cn[nH]c2-c2ccccc2)C1 (stereo not drawn)	-1	-7	-2	17	-0.028	1
Clc1ccc(CN2CCN(c3ncccn3)CC2)cc1Cl	2	·	-5	1	·	·
O=C(NC1CCN(Cc2ccccc2)CC1)C12CC3CC(CC(C3)C1)C2	0	-2	2	43	0.41	88*
CCCC(C)NC(=S)Nc1cc(C)cc(C)c1 (stereo not drawn)	-1	2	-1	0	1.1	76*
Fc1ccc(COc2ccc(Br)cc2CNCC2CCCO2)cc1 (stereo not drawn)	0	21	-2	19	0.44	82*
COC(CNC(=O)CN1CCN(Cc2ccccc2F)C1=O)OC	1	·	0	-4	·	·
CC(C)CNC(C(=O)Nc1ccc([N+](=O)[O-])cc1Br)c1ccccc1 (stereo not drawn)	2	28	-1	17	0.73	79*
O=C(CCC1CCN(C(=O)c2ccco2)CC1)NCc1ccc(F)cc1	-1	·	-3	-2	·	·
COc1ccc(C(=O)Cn2c(NCCO)nc3ccccc32)cc1	0	-12	-2	-22	0.46	1
COc1ccccc1CNC(=O)[C@@H](NC(=O)C1CCN(C(=O)[C@@H]2CCCN2C(=O)OC(C)(C)C)CC1)C(C)C	-2	·	1	4	·	·
O=C(NCC1CCCO1)C1CCCN(S(=O)(=O)c2cc(Cl)ccc2Cl)C1 (stereo not drawn)	-1	·	4	-4	·	·
O=C(/C=C/c1ccccc1)N1CCC(N2CCC(C(=O)N3CCOCC3)CC2)CC1	0	18	-1	4	0.47	51*
CN(CC(=O)Nc1ccc(F)c(F)c1F)C(=O)CCN1C(=O)C2CCCCC2C1=O (stereo not drawn)	0	·	-3	·	·	·
CCOc1ccc(N(CC(=O)NCc2ccccc2)C(=O)Cn2nnc(-c3ccc(C)o3)n2)cc1	0	·	-5	6	·	·
